This note sets out measurements from ChEMBL document CHEMBL3593187, “Modified quaternary ammonium salts as potential antimalarial agents” (Bioorg Med Chem, 2015).

For assay [1], the system named is Plasmodium falciparum. The assay is described as follows: Antiplasmodial activity against chloroquine-resistant Plasmodium falciparum W2 assessed as inhibition of parasite growth after 72 hrs by parasite lactate dehydrogenase assay. It is filed as functional, organism-based. Particulars: W2, 72 h. A digest of the protocol: (§1)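 Asynchronous P. falciparum cultures (parasitaemia 1–1.5%, 1% final haematocrit, human type A-positive erythrocytes) in RPMI 1640 with 1% AlbuMaxII, 0.01% hypoxanthine, 20 mM Hepes and 2 mM glutamine. Cultures were exposed to serial dilutions (10 mg/mL stocks in water or DMSO) for 72 h at 37 °C under 1% O2/5% CO2/94% N2. Growth was read as pLDH activity (OD650), and IC50 is the mean ± SD of ≥3 independent experiments in duplicate.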

The nature of assay [2]: Selectivity index, ratio of IC50 for HMEC1 to IC50 for chloroquine-sensitive Plasmodium falciparum D10. A digest of the protocol: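 Ratio of HMEC-1 IC50 (72 h MTT) to D10 IC50. […] Serial dilutions (final DMSO ≤1%), 72 h at 37 °C under 1% O2/5% CO2/94% N2. Growth read as pLDH activity (OD650). Mean of ≥3 experiments in duplicate.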
Assay [3] can be described thus: Cytotoxicity against HMEC1 assessed as inhibition of cell proliferation after 72 hrs by MTT assay. Particulars: Homo sapiens, HMEC-1, 72 h. A digest of the protocol:
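HMEC-1 cells grown in MCDB 131 with 10% fetal calf serum, 10 ng/mL EGF, hydrocortisone, 2 mM glutamine and 20 mM Hepes. Serial compound dilutions, 72 h at 37 °C in 5% CO2, then MTT for 3 h. Formazan dissolved in SDS/DMF lysing buffer (pH 4.7), read at 550 nm (ref 650 nm). IC50 from triplicates, at least three runs.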
(Tetrazolium dyes change colour on reduction, which living cells bring about.)

Assay [4] can be described thus: Selectivity index, ratio of IC50 for HMEC1 to IC50 for chloroquine-resistant Plasmodium falciparum W2. The gist of the method: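 Selectivity index is the IC50 on HMEC-1 divided by the IC50 on W2. HMEC-1 cells were grown in MCDB 131 with 10% FCS, EGF, hydrocortisone and Hepes, then given serial dilutions for 72 h at 37 °C in 5% CO2. MTT was added for 3 h, formazan was dissolved in SDS/DMF lysis buffer at pH 4.7, and absorbance was read at 550/650 nm. Each test was run in triplicate at least three times.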

The subject of assay [5] is Plasmodium falciparum. The assay is described as follows: Resistance index, ratio of IC50 for chloroquine-resistant Plasmodium falciparum W2 to IC50 for chloroquine-sensitive Plasmodium falciparum D10. The format is functional. A digest of the protocol: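 Resistance index is the IC50 against W2 divided by the IC50 against D10. Each IC50 came from a 72 h pLDH growth assay (OD650) on asynchronous cultures at 1% haematocrit and 37 °C, with ≥3 independent experiments in duplicate.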

Assay [6] deals with Plasmodium falciparum. Briefly: Antiplasmodial activity against chloroquine-sensitive Plasmodium falciparum D10 assessed as inhibition of parasite growth after 72 hrs by parasite lactate dehydrogenase assay. The format is functional, organism-based. Particulars: D10, 72 h. The gist of the method: as §1

Some results are limits rather than exact numbers.

For `C/C=C/C=C/C=C/C[N+](C)(CCCCCCCCCCCCCCCCCC)Cc1ccccc1.[I-]` (centres undefined), the figures for the IC50 (in the assay on Plasmodium falciparum [1]; in assay [3]; with Plasmodium falciparum [6]) were 610 nM, 7020 nM and 450 nM, respectively. The Ratio IC50 in assay [2] was 15; in assay [4], 11; with Plasmodium falciparum [5], 1.3.

Turning to `C/C=C/C=C/C=C/C[N+](C)(CCCCCCCCCCCC)Cc1ccccc1.[I-]` (centres undefined), the IC50 with Plasmodium falciparum [1] was 330 nM; in assay [3], 5900 nM; in the assay on Plasmodium falciparum [6], 250 nM. The Ratio IC50 came out at 23 in assay [2], 18 in assay [4] and 1.2 with Plasmodium falciparum [5].

In the case of `CCCCCCCCCCCC[N+](C)(C)CCCCCCCC.[Br-]`, the IC50 with Plasmodium falciparum [1] came out at 480 nM; in assay [3] it was 8690 nM; in the assay on Plasmodium falciparum [6], 190 nM. The results for the Ratio IC50 (in assay [2]; in assay [4]; with Plasmodium falciparum [5]) were 44, 18 and 2.5, respectively.

As for `C/C=C/C=C/C=C/C[N+](C)(CCCCCCCCCCCCC)Cc1ccccc1.[I-]` (centres undefined), the IC50 in the assay with Plasmodium falciparum [1] turned out to be 520 nM; in assay [3], 21200 nM; in the assay with Plasmodium falciparum [6], 870 nM. In addition, the Ratio IC50 came out at 24 in assay [2], 41 in assay [4] and 0.6 in the assay with Plasmodium falciparum [5].

For `C/C=C/C=C/C=C/C[N+](C)(C)CCCCCCCCCCCCCCCC.[I-]`, the IC50 came out at 950 nM in the assay with Plasmodium falciparum [1], 7070 nM in assay [3] and 620 nM in the assay on Plasmodium falciparum [6]. Besides, the Ratio IC50 in assay [2] stood at 11; in assay [4], 7; with Plasmodium falciparum [5], 1.5.

Consider `CCN(CC)CCCC(C)Nc1ccnc2cc(Cl)ccc12` (centres undefined) [CHLOROQUINE], for which the IC50 in assay [3] was > 20000 nM.

On to `C/C=C/C=C/C=C/C[N+](C)(CCCCCCCCCCCCCC)Cc1ccccc1.[I-]` (centres undefined), for which the half-maximal inhibitory concentration (IC50) amounted to 310 nM with Plasmodium falciparum [1], 23000 nM in assay [3] and 220 nM in the assay on Plasmodium falciparum [6]. Also, the figures for the Ratio IC50 (in assay [2]; in assay [4]; in the assay with Plasmodium falciparum [5]) were 102, 75 and 1.4, respectively.

For `C/C=C/C=C/C=C/C[N+](C)(C)CCCCCCCCCCCC.[I-]`, the figures for the IC50 (with Plasmodium falciparum [1]; in assay [3]; with Plasmodium falciparum [6]) were 4710 nM, > 20000 nM and 4280 nM, respectively. In addition, in the assay with Plasmodium falciparum [5], the “Ratio IC50” value came out at 1.1.

As to `C/C=C/C=C/C=C/C[N+](C)(C)CCCCCCCCCCCCCCCCCC.[I-]`, the IC50 is 1530 nM in the assay on Plasmodium falciparum [1], 16700 nM in assay [3] and 1150 nM in the assay on Plasmodium falciparum [6]. Besides, the Ratio IC50 in assay [2] is 14; in assay [4] it was 10; with Plasmodium falciparum [5], 1.3.

With `C/C=C/C=C/C=C/C[N+](C)(C)CCCCCCCCCCCCCC.[I-]`, the IC50 was determined as 530 nM in the assay on Plasmodium falciparum [1], 7890 nM in assay [3] and 210 nM in the assay with Plasmodium falciparum [6]. Further, the figures for the Ratio IC50 (in assay [2]; in assay [4]; in the assay with Plasmodium falciparum [5]) were 36, 14 and 2.5, respectively.

As for `C/C=C/C=C/C=C/C[N+](C)(CCCCCCCCCCCCCCCC)Cc1ccccc1` (centres undefined), the IC50 in the assay with Plasmodium falciparum [1] was > 8640 nM; in assay [3] it was 5990 nM; with Plasmodium falciparum [6] it was > 8640 nM.

`C/C=C/C=C/C=C/C[N+](C)(C)CCCCCCCCCCCCC.[I-]`: the IC50 came out at 630 nM in the assay on Plasmodium falciparum [1], 5630 nM in assay [3] and 360 nM in the assay with Plasmodium falciparum [6]. For the same compound, the Ratio IC50 in assay [2] was found to be 15; in assay [4], 8; in the assay on Plasmodium falciparum [5], 1.7.

With `C/C=C/C=C/C=C/C(=O)O`, the IC50 with Plasmodium falciparum [1] and with Plasmodium falciparum [6] was > 28400 nM each time.

For orientation: IC50 means the concentration at which inhibition is half-maximal.
